Key:
[1] = target: T1, TRPV1 (Homo sapiens, UniProt Q8NER1); assay: Activity type at TRPV1
[2] = target: T1, TRPV1; type: binding; settings: human versus rat TRPV1
[3] = target: T1, TRPV1; assay: Predicted improvement of specific to nonspecific binding from Kd/Ki and Log P; settings: from Log P values
[4] = target: T1, TRPV1; assay: Time course of binding of 13 to human TRPV1 and its release
Method in brief: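 Membranes (~20 μg protein) from CHO cells expressing human TRPV1 were incubated with the tritiated test ligand in DPBS with 0.25 mg/mL BSA at 37 °C for varied times. Alternatively, after 60 min, 50 nM unlabeled reference vanilloid was added for varied times at 37 °C or at 0 °C after chilling. Workup: α1-acid glycoprotein (2 mg/mL stock), 10 min at 0 °C, pelleting, scintillation counting. Values relative to controls; triplicate means.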

[5] = target: T1, TRPV1; type: binding; settings: treated versus control

T1 sequence (Q8NER1 whole entry): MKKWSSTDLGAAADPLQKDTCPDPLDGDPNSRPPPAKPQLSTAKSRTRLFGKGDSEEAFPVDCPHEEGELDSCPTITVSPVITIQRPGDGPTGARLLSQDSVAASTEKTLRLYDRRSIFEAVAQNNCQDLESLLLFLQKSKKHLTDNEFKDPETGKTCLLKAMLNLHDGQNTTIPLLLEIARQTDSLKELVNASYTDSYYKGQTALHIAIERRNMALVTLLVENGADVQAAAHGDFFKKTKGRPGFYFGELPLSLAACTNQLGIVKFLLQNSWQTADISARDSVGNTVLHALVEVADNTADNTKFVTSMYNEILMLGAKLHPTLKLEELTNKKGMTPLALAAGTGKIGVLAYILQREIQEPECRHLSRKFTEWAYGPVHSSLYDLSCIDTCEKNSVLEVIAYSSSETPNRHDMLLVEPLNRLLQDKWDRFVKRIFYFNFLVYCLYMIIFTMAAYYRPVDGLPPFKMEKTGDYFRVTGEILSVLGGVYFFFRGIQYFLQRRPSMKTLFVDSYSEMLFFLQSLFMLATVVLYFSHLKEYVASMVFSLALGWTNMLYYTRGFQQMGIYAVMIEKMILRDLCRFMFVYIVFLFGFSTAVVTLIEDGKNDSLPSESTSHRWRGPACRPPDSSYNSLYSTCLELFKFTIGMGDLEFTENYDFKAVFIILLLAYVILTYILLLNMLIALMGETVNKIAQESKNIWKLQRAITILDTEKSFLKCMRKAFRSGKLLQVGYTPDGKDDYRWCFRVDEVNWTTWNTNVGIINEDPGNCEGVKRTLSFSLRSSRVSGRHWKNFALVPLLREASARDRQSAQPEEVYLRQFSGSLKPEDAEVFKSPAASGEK

Row | specific binding at 0 °C over the time for assay workup ([4]; 0 °C, after nonradioactive 1 (50 nM)) | time by which specific binding was largely complete ([4]; 37 °C) | time for almost full release of specifically bound ligand ([4]; 37 °C, after nonradioactive 1 (50 nM)) | change of affinity by PMA and cyclosporin A treatment [5] | Structure (SMILES) | activity [1] | human TRPV1 less sensitive (weaker binding) than rat/rodent TRPV1 [2] | Improvement over 1 from the formula ((Kd RTX × 10^LogP RTX)/(Ki compound × 10^Log P compound)) [3]
1 | – | – | – | – | CC(C)(C)c1ccc2c(c1)CC[C@H]2NC(=O)Nc1cccc2cnccc12 [A-778317, 1-((R)-5-tert-butyl-indan-1-yl)3-isoquinolin-5-yl-urea] | antagonist | – | –
2 | – | – | – | – | C=C(C)[C@]12C[C@@H](C)[C@@]34O[C@](Cc5ccccc5)(O[C@@H]1[C@@H]3C=C(COC(=O)Cc1ccc(O)c(OC)c1)C[C@]1(O)C(=O)C(C)=C[C@@H]41)O2 [compound 1, resiniferatoxin] | agonist | approximately 20 fold | 1 fold
3 | – | – | – | – | CC1CCN(c2nc(C(F)(F)F)ccc2CNC(=O)Nc2cccc3c2OCC(=O)N3)CC1 [compound 12, 1-((2-(4-methylpiperidin-1-yl)-6-(trifluoromethyl)pyridin-3-yl)methyl)-3-(3-oxo-3,4-dihydro-2H-benzo[b][1,4]oxazin-8-yl)urea] | antagonist | – | 45.6 fold
4 | stable | ≤ 5 min | ≤ 2 min | no appreciable change | [3H]CC1([3H])CCN(c2nc(C(F)(F)F)ccc2CNC(=O)Nc2cccc3c2OCC(=O)N3)CC1 [compound 13, 1-((2-(4-(methyl-[^3H])piperidin-1-yl-4-[^3H])-6-(trifluoromethyl)pyridin-3-yl)methyl)-3-(3-oxo-3,4-dihydro-2H-benzo[b][1,4]oxazin-8-yl)urea] | – | – | –

— PMC6959550 (Journal of medicinal chemistry, 2017)
